≈ marks a conversion by molar mass, not a printed value. Where “and” joins values, the source holds several entries; their conditions need not be identical. Equal entries are not always repeated. Where two headings read alike, the source gives them in different places.
Legend:
[1] = test system: Candida albicans ATCC 10231; assay: MIC, broth dilution, strain A; assay type: cell-based; details: for MIC: Candida albicans
Method in brief: (§1)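 Broth dilution MIC assay on the Candida panel: C. albicans strains A–G, C. glabrata (H), C. krusei (I) and C. parapsilosis (J). Test compounds were delivered in DMSO, with DMSO kept below 1% in the assay. The MIC is reported in µg/mL, with µM in parentheses. Reference antifungals (a polyene and four azoles) were run alongside.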

C. albicans ATCC 64124 = assay: MIC, broth dilution, strain B; assay type: cell-based, Candida albicans; details: for MIC: Candida albicans
Method in brief: as §1

[2] = test system: C. albicans ATCC MYA-2876(S); assay: MIC, broth dilution, strain C; assay type: cell-based, Candida albicans; details: for MIC: Candida albicans
Method in brief: as §1

[3] = test system: C. albicans ATCC 90819(R); assay: MIC, broth dilution, strain D; assay type: cell-based, Candida albicans; details: for MIC: Candida albicans
Method in brief: as §1

[4] = test system: C. albicans ATCC MYA-2310(S); assay: MIC, broth dilution, strain E; assay type: cell-based, Candida albicans; details: for MIC: Candida albicans
Method in brief: as §1

[5] = test system: C. albicans ATCC MYA-1237(R); assay: MIC, broth dilution, strain F; assay type: cell-based, Candida albicans; details: for MIC: Candida albicans
Method in brief: as §1

[6] = test system: C. albicans ATCC MYA-1003(R); assay: MIC, broth dilution, strain G; assay type: cell-based, Candida albicans; details: for MIC: Candida albicans
Method in brief: as §1

[7] = test system: Aspergillus terreus ATCC MYA-3633; assay: MIC, broth dilution, strain M; assay type: cell-based; details: for MIC: Aspergillus terreus
[8] = test system: Candida and Aspergillus strains; assay: MIC against whole panel of fungal strains; assay type: cell-based; details: read-out: MIC values against the panel of fungal strains
Method in brief: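 Whole-cell broth dilution MIC across Candida strains A–J and three Aspergillus strains: A. flavus ATCC MYA-3631, A. nidulans ATCC 38163 and A. terreus ATCC MYA-3633. Aspergillus was tested as freshly harvested spores. DMSO was below 1% in the assay. Values are given in µg/mL (and µM), with a polyene and four azoles as reference agents.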

[9] = test system: C. albicans ATCC 64124 (strain B); assay: Time-kill assay; assay type: cell-based, Candida albicans; details: for time from which completely fungicidal: 2× MIC; for fungicidal concentration: time-kill curves
[10] = test system: Aspergillus flavus ATCC MYA-3631; assay: MIC, broth dilution, strain K; assay type: cell-based; details: for MIC: Aspergillus flavus
[11] = test system: Aspergillus nidulans ATCC 38163; assay: MIC, broth dilution, strain L; assay type: cell-based; details: for MIC: Aspergillus nidulans
[12] = Mammalian cytotoxicity, resazurin assay, HEK293; assay type: cell-based; details: human, HEK293 cells
[13] = test system: C. albicans ATCC 10231 (strain A); assay: ROS induction assay; assay type: cell-based, Candida albicans; details: 1× and 2× MIC, 1-h treatment; H2O2 1 mM
Method in brief: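 C. albicans ATCC 10231 cells were incubated 1 h at 37 °C with test compound at 1× or 2× MIC, with no drug (negative control), or with 1 mM H₂O₂ (positive control). DCFH-DA (40 µg/mL) was then added. ROS were detected and imaged by fluorescence microscopy.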

[14] = test system: murine red blood cells (mRBCs); details: data previously presented; cited from earlier work
[15] = test system: Aspergillus strains (K–M); assay: MIC against Aspergillus strains; assay type: cell-based; details: read-out: MIC values against Aspergillus strains
[16] = test system: Candida glabrata ATCC 2001; assay: MIC, broth dilution, strain H; assay type: cell-based; details: compounds 1–4n and AmB
Method in brief: as §1

Candida krusei ATCC 6258 = assay: MIC, broth dilution, strain I; assay type: cell-based; details: compounds 1–4n and AmB
Method in brief: as §1

[17] = test system: Candida parapsilosis ATCC 22019; assay: MIC, broth dilution, strain J; assay type: cell-based; details: compounds 1–4n and AmB
Method in brief: as §1

Candida strains (A–J) = assay: MIC against panel of Candida strains; assay type: cell-based
Method in brief: as §1

[18] = ATCC10231, read-out: MIC (MIC-0)
[19] = ATCC10231, read-out: MIC (MIC-0) in µM (parentheses)
[20] = ATCC64124, read-out: MIC (MIC-0)
[21] = ATCC64124, read-out: MIC (MIC-0) in µM (parentheses)
[22] = read-out: MIC (MIC-0) in µM (parentheses)
[23] = ATCC90819, read-out: MIC (MIC-0)
[24] = ATCC90819, read-out: MIC (MIC-0) in µM (parentheses)
[25] = 2× MIC (1 25, 2a 25, 3a 0.78, AmB 7.8 µg/mL)
[26] = ATCC38163, read-out: MIC (MIC-0)
[27] = ATCC38163, read-out: MIC (MIC-0) in µM (parentheses)
[28] = 1× MIC (1 12.5, 2a 12.5, 3a 0.39, AmB 3.9 µg/mL)
[29] = read-out: MIC (MIC-2) in µM (parentheses)
[30] = strain A, compounds 1–4n and AmB
[31] = strain C, compounds 1–4n and AmB
[32] = strain D, compounds 1–4n and AmB
[33] = strain E, compounds 1–4n and AmB
[34] = strain F, compounds 1–4n and AmB
[35] = strain G, compounds 1–4n and AmB

With `C[C@@H]1[C@H](O)[C@@H](C)/C=C/C=C/C=C/C=C/C=C/C=C/C=C/[C@H](O[C@@H]2O[C@H](C)[C@@H](O)[C@H](N)[C@@H]2O)C[C@@H]2O[C@](O)(C[C@@H](O)C[C@@H](O)[C@H](O)CC[C@@H](O)C[C@@H](O)CC(=O)O[C@H]1C)C[C@H](O)[C@H]2C(=O)O` [AmB, amphotericin B] the MIC [1, 18] was 3.9 µg/mL, the MIC [1, 19] was 4.22 µM and the MIC (C. albicans ATCC 64124; [20]) was 3.9 µg/mL. It also gave an MIC (C. albicans ATCC 64124; [21]) of 4.22 µM, an MIC ([2]; read-out: MIC (MIC-0)) of 1.95 µg/mL and an MIC [2, 22] of 2.11 µM. For the same compound, the MIC [3, 23] was 0.98 µg/mL, the MIC [3, 24] was 1.06 µM and the MIC ([4]; read-out: MIC (MIC-0)) was 1.95 µg/mL. The MIC [4, 22] was 2.11 µM, the MIC ([5]; read-out: MIC (MIC-0)) was 3.9 µg/mL and the MIC [5, 22] was 4.22 µM. The MIC ([6]; read-out: MIC (MIC-0)) was 3.9 µg/mL, the MIC [6, 22] was 4.22 µM and the MIC ([7]; read-out: MIC (MIC-0)) was 3.9 µg/mL. The MIC [7, 22] was 4.22 µM, the MIC [8] was 0.98 to 15.6 µg/mL (≈ 1.06 to […] µM) and the “time from which completely fungicidal” value [9] was 6 h. The time-kill effect [9, 25] was “completely fungicidal”.
For `O=c1c2ccccc2[se]n1-c1ccccc1` [Compound 1, ebselen], the MIC [1, 18] was 12.5 µg/mL, the MIC [1, 19] was 45.6 µM and the MIC (C. albicans ATCC 64124; [20]) was 12.5 µg/mL. It also gave an MIC (C. albicans ATCC 64124; [21]) of 45.6 µM, an MIC ([2]; read-out: MIC (MIC-0)) of 12.5 µg/mL and an MIC [2, 22] of 45.6 µM. It also gave an MIC [3, 23] of 1.56 µg/mL, an MIC [3, 24] of 5.69 µM and an MIC ([4]; read-out: MIC (MIC-0)) of 3.13 µg/mL. For the same compound, the MIC [4, 22] was 11.4 µM, the MIC ([5]; read-out: MIC (MIC-0)) was greater than 12.5 µg/mL and the MIC [5, 22] was greater than 45.6 µM. The MIC ([6]; read-out: MIC (MIC-0)) was 12.5 µg/mL, the MIC [6, 22] was 45.6 µM and the MIC ([10]; read-out: MIC (MIC-0)) was 6.25 µg/mL. It also gave an MIC [10, 22] of 22.8 µM, an MIC [11, 26] of 1.56 µg/mL and an MIC [11, 27] of 5.69 µM. The MIC ([7]; read-out: MIC (MIC-0)) was 1.56 µg/mL, the MIC [7, 22] was 5.69 µM and the “time of complete fungal cell death” value ([9]; 1× MIC (12.5 µg/mL)) was 6 h. The time-kill effect [9, 28] was “fungicidal”, the “time from which completely fungicidal” value [9] was 3 h and the time-kill effect [9, 25] was “completely fungicidal”. The fungicidal concentration [9] was 12.5 µg/mL and 45.6 µM, the IC50 [12] was > 10 µg/mL and > 36.5 µM and the “ROS induction (DCFH-DA fluorescence)” value [13] was “highly fluorescent”. For the same compound, the “concentration until which no significant hemolytic activity was shown” value [14] was 15.6 µg/mL and 56.9 µM.
With `C[C@@H](c1ncncc1F)[C@](O)(Cn1cncn1)c1ccc(F)cc1F` [VOR, voriconazole] the MIC ([1]; ATCC10231, read-out: MIC (MIC-2)) was 7.8 µg/mL, the MIC ([1]; ATCC10231, read-out: MIC (MIC-2) in µM (parentheses)) was 22.3 µM and the MIC (C. albicans ATCC 64124; ATCC64124, read-out: MIC (MIC-2)) was greater than 31.2 µg/mL. It also gave an MIC (C. albicans ATCC 64124; ATCC64124, read-out: MIC (MIC-2) in µM (parentheses)) greater than 89.3 µM, an MIC ([2]; read-out: MIC (MIC-2)) of 0.975 µg/mL and an MIC [2, 29] of 2.79 µM. It also gave an MIC ([3]; ATCC90819, read-out: MIC (MIC-2)) of 1.95 µg/mL, an MIC ([3]; ATCC90819, read-out: MIC (MIC-2) in µM (parentheses)) of 5.58 µM and an MIC ([4]; read-out: MIC (MIC-2)) of 1.95 µg/mL. For the same compound, the MIC [4, 29] was 5.58 µM, the MIC ([5]; read-out: MIC (MIC-2)) was 0.975 µg/mL and the MIC [5, 29] was 2.79 µM. It also gave an MIC ([6]; read-out: MIC (MIC-2)) of 7.8 µg/mL, an MIC [6, 29] of 22.3 µM and an MIC [11, 26] of 0.03 µg/mL. It also gave an MIC [11, 27] of 0.09 µM, an MIC ([7]; read-out: MIC (MIC-0)) of 0.12 µg/mL and an MIC [7, 22] of 0.34 µM. For the same compound, the MIC [15] was 0.03 to 0.24 µg/mL (≈ 0.0859 to 0.687 µM).
For ebsulfur [Compound 2a], the “MIC (MIC-0)” value [1, 30] was 12.5 µg/mL, the “MIC (MIC-0) in µM (parentheses)” value [1, 30] was 55.0 µM and the “MIC (MIC-0) in µM (parentheses)” value (C. albicans ATCC 64124; strain B, compounds 1–4n and AmB) was greater than 55.0 µM. For the same compound, the “MIC (MIC-0)” value [2, 31] was 12.5 µg/mL, the “MIC (MIC-0) in µM (parentheses)” value [2, 31] was 55.0 µM and the “MIC (MIC-0)” value [3, 32] was 3.13 µg/mL. The “MIC (MIC-0) in µM (parentheses)” value [3, 32] was 13.8 µM, the “MIC (MIC-0)” value [4, 33] was 6.25 µg/mL and the “MIC (MIC-0) in µM (parentheses)” value [4, 33] was 27.5 µM. For the same compound, the “MIC (MIC-0)” value [5, 34] was greater than 12.5 µg/mL, the “MIC (MIC-0) in µM (parentheses)” value [5, 34] was greater than 55.0 µM and the “MIC (MIC-0)” value [6, 35] was greater than 12.5 µg/mL. The “MIC (MIC-0) in µM (parentheses)” value [6, 35] was greater than 55.0 µM, the “MIC (MIC-0)” value [16] was 6.25 µg/mL and the “MIC (MIC-0) in µM (parentheses)” value [16] was 27.5 µM. The “MIC (MIC-0)” value (Candida krusei ATCC 6258) was 3.13 µg/mL, the “MIC (MIC-0) in µM (parentheses)” value (Candida krusei ATCC 6258) was 13.8 µM and the “MIC (MIC-0)” value [17] was 12.5 µg/mL. The “MIC (MIC-0) in µM (parentheses)” value [17] was 55.0 µM, the “MIC (MIC-0)” value ([10]; strain K, all compounds) was 6.25 µg/mL and the “MIC (MIC-0) in µM (parentheses)” value ([10]; strain K, all compounds) was 27.5 µM. For the same compound, the “MIC (MIC-0)” value ([11]; strain L, all compounds) was 6.25 µg/mL, the “MIC (MIC-0) in µM (parentheses)” value ([11]; strain L, all compounds) was 27.5 µM and the “MIC (MIC-0)” value ([7]; strain M, all compounds) was 6.25 µg/mL. For the same compound, the “MIC (MIC-0) in µM (parentheses)” value ([7]; strain M, all compounds) was 27.5 µM, the “MIC values against Candida strains” value (Candida strains (A–J); strains A, B, C, F, G and J (poorly active)) was no less than 12.5 µg/mL and the “MIC values against Candida strains” value (Candida strains (A–J); strains D, E, H and I (active)) was 1.56 to 6.25 µg/mL. For the same compound, the time-kill effect [9, 28] was “fungistatic”, the time-kill effect [9, 25] was “fungicidal” and the fungicidal concentration [9] was 25 µg/mL and 110 µM. For the same compound, the “ROS induction (DCFH-DA fluorescence)” value [13] was “highly fluorescent” and the “concentration until which no significant hemolytic activity was shown” value [14] was 15.6 µg/mL and 68.6 µM.

Source: paper PMC5060091 (ChemMedChem, 2016)
